Consider two compounds from article PMC7332231 (Journal of the American Chemical Society, 2020).

For assay [1], the target named is glutathione S-transferase Pi (GSTP1) (Homo sapiens, UniProt P09211). Briefly: GSH substrate assay in recombinant GSTP1 lysates. Format: biochemical.
For the next assay, the target named is T1, DPP3 (Homo sapiens, UniProt Q9NY33).
T1 sequence (Q9NY33 2-737): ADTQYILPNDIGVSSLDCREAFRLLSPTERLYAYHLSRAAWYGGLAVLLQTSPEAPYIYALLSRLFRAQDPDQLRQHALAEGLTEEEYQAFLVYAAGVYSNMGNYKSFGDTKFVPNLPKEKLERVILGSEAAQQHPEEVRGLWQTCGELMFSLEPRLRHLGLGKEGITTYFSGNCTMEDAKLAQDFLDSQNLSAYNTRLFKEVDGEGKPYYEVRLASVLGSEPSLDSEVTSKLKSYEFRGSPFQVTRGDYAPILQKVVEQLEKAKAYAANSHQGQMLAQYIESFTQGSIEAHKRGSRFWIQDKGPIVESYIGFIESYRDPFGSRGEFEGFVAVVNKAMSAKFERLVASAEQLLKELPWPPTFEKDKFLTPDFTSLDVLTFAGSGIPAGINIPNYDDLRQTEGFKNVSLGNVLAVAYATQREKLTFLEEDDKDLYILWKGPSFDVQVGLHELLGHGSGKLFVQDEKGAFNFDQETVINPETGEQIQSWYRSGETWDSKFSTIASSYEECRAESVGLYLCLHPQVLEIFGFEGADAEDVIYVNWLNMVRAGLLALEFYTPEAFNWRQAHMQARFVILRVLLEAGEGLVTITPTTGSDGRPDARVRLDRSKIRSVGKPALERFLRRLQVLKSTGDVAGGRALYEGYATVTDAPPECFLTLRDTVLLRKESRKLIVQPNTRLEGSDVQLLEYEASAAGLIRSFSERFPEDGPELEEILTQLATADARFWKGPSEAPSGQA
Briefly: peptidase substrate assay. Format: biochemical. The method, boiled down:
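Purified DPP3 was exposed to test compound over a concentration series, and its catalytic activity was read by a peptidase substrate assay. IC50 was reported with 95% confidence intervals; data are mean ± s.e.m. from n = 3 biologically independent experiments. Y417 engagement was measured by quantitative chemical proteomics with the HHS-482 probe on soluble proteome from HEK293T cells expressing recombinant human DPP3 (n = 2).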

The target in the next assay is T2, YWHAE (Homo sapiens, UniProt P62258).
T2 sequence (P62258 1-255): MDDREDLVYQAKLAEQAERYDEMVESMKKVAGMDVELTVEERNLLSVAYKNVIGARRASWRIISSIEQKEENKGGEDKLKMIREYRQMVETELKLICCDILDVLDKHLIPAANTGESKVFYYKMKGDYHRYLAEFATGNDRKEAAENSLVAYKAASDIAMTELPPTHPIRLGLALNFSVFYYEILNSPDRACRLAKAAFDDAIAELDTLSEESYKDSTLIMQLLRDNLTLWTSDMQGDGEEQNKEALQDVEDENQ
Description: competitive SILAC chemical proteomics in DM93 soluble proteome. Format: cell-based.

Molecules are shown by their SMILES. pIC50: −log10 of the molar value.

glutathione S-transferase Pi (GSTP1), sequence (P09211 2-210): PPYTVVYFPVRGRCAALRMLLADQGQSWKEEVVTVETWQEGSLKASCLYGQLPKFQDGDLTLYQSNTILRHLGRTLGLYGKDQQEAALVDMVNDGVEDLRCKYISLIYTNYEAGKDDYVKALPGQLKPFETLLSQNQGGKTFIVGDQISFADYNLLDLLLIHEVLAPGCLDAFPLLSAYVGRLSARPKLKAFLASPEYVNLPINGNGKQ

What is called pIC50 is the negative decadic logarithm of the IC50, by convention in mol/L. Consider `O=S(=O)(c1ccc2ccccc2c1)n1cnc(-c2ccncc2)n1` [JWB198], for which the pIC50 in assay [1] is 4.80.
For `COc1ccc(-c2ncn(S(=O)(=O)c3ccc(-c4ccccc4)cc3)n2)cc1` [JWB142], the pIC50 at DPP3 was 4.77. In addition, the “competitive SILAC chemical proteomics in DM93 soluble proteome (50 μM)” value at YWHAE was > 6 SILAC ratio (SR).
